# Columns and labels:
# [1] = MRTlast in Sprague-Dawley rat lung at 1 umol/kg, it administered as micronized powder measured up to 24 hrs post dose by electrospray LC-MS analysis; type: ADME, tissue-based; conditions: inhaled or intranasal
# Summary of the method: (§1)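 Sprague-Dawley rats (250−400 g) dosed intratracheally with micronized dry powder blended with coarse lactose, delivered by insufflator under isoflurane anaesthesia. Blood collected in heparinized tubes and spun at 1200g for 15 min. Lung sampled at 0.25, 1, 2, 4, 8, 16 and 24 h, n = 3 per time point.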
# [2] = molecular target: High affinity cAMP-specific and IBMX-insensitive 3',5'-cyclic phosphodiesterase 8A (Homo sapiens, UniProt O60658); assay: Inhibition of human recombinant PDE8A1 expressed insect sf9 cells by radiometric assay
# Summary of the method: (§2)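 Human recombinant PDEs expressed in Sf9 cells, except PDE6 purified from bovine retina. Radiometric two-step method, modified from Thompson and Appleman. Five concentrations in duplicate, starting at 30 μM with 1:10 serial dilution, 1% final DMSO.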
# [3] = Inhibition of bovine retina PDE6 expressed insect sf9 cells by radiometric assay; set-up: species or system Bos taurus
# [4] = molecular target: High affinity cGMP-specific 3',5'-cyclic phosphodiesterase 9A (Homo sapiens, UniProt O76083); assay: Inhibition of human recombinant PDE9A2 expressed insect sf9 cells by radiometric assay; summary of the method: as §2
# [5] = molecular target: Dual specificity calcium/calmodulin-dependent 3',5'-cyclic nucleotide phosphodiesterase 1A (Homo sapiens, UniProt P54750); assay: Inhibition of human recombinant PDE1A expressed insect sf9 cells by radiometric assay; summary of the method: as §2
# [6] = molecular target: cGMP-dependent 3',5'-cyclic phosphodiesterase (Homo sapiens, UniProt O00408); assay: Inhibition of human recombinant PDE2A expressed insect sf9 cells by radiometric assay; summary of the method: as §2
# [7] = molecular target: cGMP-specific 3',5'-cyclic phosphodiesterase (Homo sapiens, UniProt O76074); assay: Inhibition of human recombinant PDE5A expressed insect sf9 cells by radiometric assay; summary of the method: as §2
# Lung [8] = assay: AUClast in Sprague-Dawley rat lung at 1 umol/kg, it administered as micronized powder measured up to 24 hrs post dose by electrospray LC-MS analysis; type: ADME, tissue-based; conditions: in vivo, inhaled_or_intranasal; summary of the method: as §1
# Cytochrome P450 3A4 = Cytochrome P450 3A4 (Homo sapiens, UniProt P08684); assay: Binding affinity to human liver microsomes CYP3A4 at 1 uM; type: ADME
# Summary of the method: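 Off-target screening panel of about 400 receptors, enzymes and ion channels, run at 1 μM. Result expressed as % binding.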
# [9] = Intrinsic clearance in human hepatocytes assessed per million cells at 1 uM measured after 90 mins by LC-MS/MS analysis; type: ADME, cell-based, Hepatocyte; conditions: read-out: CLH
# Summary of the method: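 Compound at 1 μM with hepatocytes (1 million cells/mL) in Leibovitz L-15 at 37 °C, in duplicate. Sampled at 0, 10, 20, 30, 60 and 90 min, quenched with ice-cold acetonitrile, centrifuged, and unchanged compound measured by LC−MS/MS. Included 7-ethoxycoumarin and 7-hydroxycoumarin activity controls and cell-free medium controls.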
# Lung [10] = assay: Cmax in Sprague-Dawley rat lung at 1 umol/kg, it administered as micronized powder measured up to 24 hrs post dose by electrospray LC-MS analysis; type: ADME, tissue-based; set-up: dose 1 umol/kg; conditions: in vivo, inhaled_or_intranasal; summary of the method: as §1
# [11] = Apparent permeability across basolateral to apical side in human Caco2 cells at 10 uM after 2 hrs by LC-MS/MS analysis; type: ADME, cell-based; conditions: Caco-2
# Rattus norvegicus = assay: Anti-inflammatory activity in OVA-induced airway inflammation Brown Norway rat model assessed inhibition of eosinophils recruitment in bronchoalveolar lavage fluid administered intratracheally as powder formulation 2 hrs before aerosolized OVA challenge measured at 24 hrs post aerosolized OVA challenge; type: functional; conditions: for ED50: inhaled or nasal
# Summary of the method: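 Male Brown Norway rats sensitized i.p. with OVA (1 mg/rat) plus Al(OH)3 (100 mg/rat) in saline on 3 consecutive days. Challenged 2–3 weeks later with nose-only 1% OVA aerosol for 30 min. Lactose-blended dry powder (10 mg/kg total powder) insufflated intratracheally; dose taken from needle weight difference. BAL with 3 × 4 mL HBSS/EDTA/HEPES at 24 h; total and differential counts by automated counter. ED50 from fitted dose–response curve.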
# [12] = molecular target: High affinity 3',5'-cyclic-AMP phosphodiesterase 7A (Homo sapiens, UniProt Q13946); assay: Inhibition of human recombinant PDE7A expressed insect sf9 cells by radiometric assay; summary of the method: as §2
# [13] = Inhibition of PDE4 in human PBMC assessed as reduction in LPS-induced TNFalpha release after 18 hrs by quantitative ELISA
# [14] = Tmax in Sprague-Dawley rat plasma at 1 umol/kg, it administered as micronized powder measured up to 24 hrs post dose by electrospray LC-MS analysis; type: ADME, cell-free; conditions: inhaled or intranasal; summary of the method: as §1
# [15] = Inhibition of PDE4 in human U937 cell lysates assessed as residual cAMP after 2.5 mins by LANCE assay
# Lung [16] = assay: Drug uptake in Sprague-Dawley rat lung at 1 umol/kg, it administered as micronized powder measured at 24 hrs post dose by electrospray LC-MS analysis; type: ADME, tissue-based; conditions: in vivo, inhaled_or_intranasal; summary of the method: as §1
# [17] = Metabolic stability in human plasma assessed as compound remaining at 1 uM measured after 60 mins in presence of NADPH by LC-MS/MS analysis; type: ADME, cell-free; conditions: read-out: Stability
# [18] = Ratio of drug uptake in Sprague-Dawley rat lung to plasma at 1 umol/kg, it administered as micronized powder measured up to 8 hrs post dose by electrospray LC-MS analysis; type: ADME; conditions: other tissue, inhaled_or_intranasal
# [19] = Tmax in Sprague-Dawley rat lung at 1 umol/kg, it administered as micronized powder measured up to 24 hrs post dose by electrospray LC-MS analysis; type: ADME, tissue-based; conditions: inhaled or intranasal; summary of the method: as §1
# Plasma [20] = assay: AUClast in Sprague-Dawley rat plasma at 1 umol/kg, it administered as micronized powder measured up to 24 hrs post dose by electrospray LC-MS analysis; type: ADME, cell-free; conditions: inhaled_or_intranasal; summary of the method: as §1
# [21] = Apparent permeability across apical to basolateral side in human Caco2 cells at 10 uM after 2 hrs by LC-MS/MS analysis; type: ADME, cell-based; conditions: Caco-2
# [22] = Intrinsic clearance in human liver microsomes at 1 uM measured after 60 mins in presence NADPH by LC-MS/MS analysis; type: ADME, microsome; conditions: read-out: CLH
# Summary of the method: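 Compound at 1 μM with human liver microsomes (0.8 mg protein/mL) in Dulbecco's buffer pH 7.4, 1 mM NADPH, 37 °C, in duplicate. Sampled at 0, 5, 10, 20, 30 and 60 min, quenched with ice-cold acetonitrile, and unchanged compound measured by LC−MS/MS. No-NADPH controls; midazolam (1 μM) as phase I control.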
# [23] = molecular target: 3',5'-cyclic-AMP phosphodiesterase 4B (Homo sapiens, UniProt Q07343); assay: Inhibition of human recombinant PDE4B expressed insect sf9 cells by radiometric assay; summary of the method: as §2
# Plasma [24] = assay: Tlast in Sprague-Dawley rat plasma at 1 umol/kg, it administered as micronized powder measured up to 24 hrs post dose by electrospray LC-MS analysis; type: ADME, cell-free; conditions: inhaled_or_intranasal; summary of the method: as §1
# [25] = molecular target: cGMP-inhibited 3',5'-cyclic phosphodiesterase 3A (Homo sapiens, UniProt Q14432); assay: Inhibition of human recombinant PDE3A expressed insect sf9 cells by radiometric assay; summary of the method: as §2
# [26] = Protein binding in human plasma at 5 uM after 5 hrs by LC-MS/MS analysis; type: ADME, cell-free; conditions: read-out: PPB (converted)
# [27] = Half life in Sprague-Dawley rat lung at 1 umol/kg, it administered as micronized powder measured up to 24 hrs post dose by electrospray LC-MS analysis; type: ADME, tissue-based; conditions: inhaled or intranasal; summary of the method: as §1
# [28] = Metabolic stability in human lung S9 fraction assessed as compound remaining at 1 uM measured after 60 mins in presence of NADPH by LC-MS/MS analysis; type: ADME; conditions: read-out: Stability
# Cytochrome P450 3A4, sequence (P08684 whole entry): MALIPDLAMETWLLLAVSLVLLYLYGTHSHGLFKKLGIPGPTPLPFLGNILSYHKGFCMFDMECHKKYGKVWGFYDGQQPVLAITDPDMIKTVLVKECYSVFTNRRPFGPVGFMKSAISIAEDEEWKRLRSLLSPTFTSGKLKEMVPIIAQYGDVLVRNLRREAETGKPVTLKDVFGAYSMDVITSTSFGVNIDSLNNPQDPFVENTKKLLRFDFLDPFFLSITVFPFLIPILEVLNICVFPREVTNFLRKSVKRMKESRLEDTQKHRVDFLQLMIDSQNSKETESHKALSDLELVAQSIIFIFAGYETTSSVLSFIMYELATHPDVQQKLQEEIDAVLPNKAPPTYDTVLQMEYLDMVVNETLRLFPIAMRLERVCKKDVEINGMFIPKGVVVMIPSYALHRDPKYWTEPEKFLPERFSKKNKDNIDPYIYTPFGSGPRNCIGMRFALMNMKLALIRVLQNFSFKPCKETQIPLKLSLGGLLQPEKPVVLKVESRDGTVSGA
# High affinity cGMP-specific 3',5'-cyclic phosphodiesterase 9A, sequence (O76083 whole entry): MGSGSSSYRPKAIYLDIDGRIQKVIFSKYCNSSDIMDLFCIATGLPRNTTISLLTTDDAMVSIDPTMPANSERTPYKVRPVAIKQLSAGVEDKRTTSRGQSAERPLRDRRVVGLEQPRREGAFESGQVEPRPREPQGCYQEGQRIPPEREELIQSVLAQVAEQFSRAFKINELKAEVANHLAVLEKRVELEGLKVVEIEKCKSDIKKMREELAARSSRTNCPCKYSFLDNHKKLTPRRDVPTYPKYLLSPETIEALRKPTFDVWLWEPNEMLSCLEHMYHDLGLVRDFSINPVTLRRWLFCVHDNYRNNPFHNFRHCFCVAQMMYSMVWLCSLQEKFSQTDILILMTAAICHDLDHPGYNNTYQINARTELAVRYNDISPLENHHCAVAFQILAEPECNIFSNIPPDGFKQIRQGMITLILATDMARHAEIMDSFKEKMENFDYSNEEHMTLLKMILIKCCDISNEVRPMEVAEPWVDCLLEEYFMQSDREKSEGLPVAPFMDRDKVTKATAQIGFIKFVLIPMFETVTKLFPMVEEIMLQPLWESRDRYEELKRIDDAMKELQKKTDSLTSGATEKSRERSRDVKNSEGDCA
# High affinity cAMP-specific and IBMX-insensitive 3',5'-cyclic phosphodiesterase 8A, sequence (O60658 whole entry): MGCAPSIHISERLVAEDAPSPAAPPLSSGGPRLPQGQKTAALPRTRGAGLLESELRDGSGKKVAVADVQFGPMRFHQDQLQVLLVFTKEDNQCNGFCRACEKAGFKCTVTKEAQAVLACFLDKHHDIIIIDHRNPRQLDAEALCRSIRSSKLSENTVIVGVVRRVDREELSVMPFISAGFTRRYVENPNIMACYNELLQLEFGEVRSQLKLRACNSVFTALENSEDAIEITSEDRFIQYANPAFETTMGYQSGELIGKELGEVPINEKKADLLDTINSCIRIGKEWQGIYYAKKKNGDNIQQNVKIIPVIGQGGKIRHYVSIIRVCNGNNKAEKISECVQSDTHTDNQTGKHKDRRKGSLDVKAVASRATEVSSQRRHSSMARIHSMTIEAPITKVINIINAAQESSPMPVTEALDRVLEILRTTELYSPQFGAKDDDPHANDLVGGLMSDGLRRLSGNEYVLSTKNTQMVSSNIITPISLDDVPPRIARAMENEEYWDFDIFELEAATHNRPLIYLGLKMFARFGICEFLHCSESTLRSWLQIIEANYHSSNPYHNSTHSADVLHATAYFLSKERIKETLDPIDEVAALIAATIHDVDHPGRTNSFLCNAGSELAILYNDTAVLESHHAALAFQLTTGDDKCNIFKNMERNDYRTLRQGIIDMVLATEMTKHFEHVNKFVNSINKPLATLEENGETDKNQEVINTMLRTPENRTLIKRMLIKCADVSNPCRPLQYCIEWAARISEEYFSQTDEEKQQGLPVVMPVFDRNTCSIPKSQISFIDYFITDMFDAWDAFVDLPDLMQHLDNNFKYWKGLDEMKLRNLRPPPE
# Dual specificity calcium/calmodulin-dependent 3',5'-cyclic nucleotide phosphodiesterase 1A, sequence (P54750 whole entry): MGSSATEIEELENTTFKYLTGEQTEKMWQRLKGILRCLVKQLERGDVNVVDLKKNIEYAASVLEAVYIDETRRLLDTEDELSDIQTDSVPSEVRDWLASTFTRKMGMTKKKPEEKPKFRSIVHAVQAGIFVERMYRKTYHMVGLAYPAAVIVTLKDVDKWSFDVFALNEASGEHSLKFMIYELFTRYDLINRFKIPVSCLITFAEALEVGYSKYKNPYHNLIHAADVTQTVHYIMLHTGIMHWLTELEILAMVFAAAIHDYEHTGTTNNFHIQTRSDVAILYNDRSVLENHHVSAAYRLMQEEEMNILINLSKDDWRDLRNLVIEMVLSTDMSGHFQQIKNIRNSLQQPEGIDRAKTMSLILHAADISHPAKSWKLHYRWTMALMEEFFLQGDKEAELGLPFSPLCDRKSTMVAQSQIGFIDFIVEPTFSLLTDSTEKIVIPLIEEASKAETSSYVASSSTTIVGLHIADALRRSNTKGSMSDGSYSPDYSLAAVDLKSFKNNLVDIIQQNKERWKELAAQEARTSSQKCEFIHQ
# cGMP-dependent 3',5'-cyclic phosphodiesterase, sequence (O00408 whole entry): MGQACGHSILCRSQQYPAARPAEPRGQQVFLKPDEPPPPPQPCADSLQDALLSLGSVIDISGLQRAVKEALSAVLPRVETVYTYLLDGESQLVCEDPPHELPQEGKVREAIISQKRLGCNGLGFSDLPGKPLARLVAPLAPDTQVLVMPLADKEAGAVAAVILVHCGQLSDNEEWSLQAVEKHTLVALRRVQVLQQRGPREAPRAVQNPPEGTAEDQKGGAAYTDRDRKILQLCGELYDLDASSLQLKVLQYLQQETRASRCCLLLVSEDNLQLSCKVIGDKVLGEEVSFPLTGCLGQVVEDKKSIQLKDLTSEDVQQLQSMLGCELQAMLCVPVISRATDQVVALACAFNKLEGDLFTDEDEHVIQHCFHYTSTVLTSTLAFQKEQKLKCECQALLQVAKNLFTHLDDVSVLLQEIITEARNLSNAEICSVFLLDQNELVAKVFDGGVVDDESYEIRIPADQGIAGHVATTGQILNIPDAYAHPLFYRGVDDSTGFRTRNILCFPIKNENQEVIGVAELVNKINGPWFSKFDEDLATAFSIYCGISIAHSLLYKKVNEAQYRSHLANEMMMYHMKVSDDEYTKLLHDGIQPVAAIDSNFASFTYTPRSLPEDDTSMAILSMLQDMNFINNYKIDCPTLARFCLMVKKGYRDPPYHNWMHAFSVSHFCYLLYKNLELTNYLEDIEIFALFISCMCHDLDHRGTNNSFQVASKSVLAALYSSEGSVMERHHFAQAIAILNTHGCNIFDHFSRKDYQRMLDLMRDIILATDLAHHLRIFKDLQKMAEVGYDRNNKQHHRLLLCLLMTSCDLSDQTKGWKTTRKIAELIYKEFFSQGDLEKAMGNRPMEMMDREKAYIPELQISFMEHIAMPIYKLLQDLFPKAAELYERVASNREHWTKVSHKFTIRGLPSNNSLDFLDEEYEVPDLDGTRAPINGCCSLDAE
# cGMP-inhibited 3',5'-cyclic phosphodiesterase 3A, sequence (Q14432 whole entry): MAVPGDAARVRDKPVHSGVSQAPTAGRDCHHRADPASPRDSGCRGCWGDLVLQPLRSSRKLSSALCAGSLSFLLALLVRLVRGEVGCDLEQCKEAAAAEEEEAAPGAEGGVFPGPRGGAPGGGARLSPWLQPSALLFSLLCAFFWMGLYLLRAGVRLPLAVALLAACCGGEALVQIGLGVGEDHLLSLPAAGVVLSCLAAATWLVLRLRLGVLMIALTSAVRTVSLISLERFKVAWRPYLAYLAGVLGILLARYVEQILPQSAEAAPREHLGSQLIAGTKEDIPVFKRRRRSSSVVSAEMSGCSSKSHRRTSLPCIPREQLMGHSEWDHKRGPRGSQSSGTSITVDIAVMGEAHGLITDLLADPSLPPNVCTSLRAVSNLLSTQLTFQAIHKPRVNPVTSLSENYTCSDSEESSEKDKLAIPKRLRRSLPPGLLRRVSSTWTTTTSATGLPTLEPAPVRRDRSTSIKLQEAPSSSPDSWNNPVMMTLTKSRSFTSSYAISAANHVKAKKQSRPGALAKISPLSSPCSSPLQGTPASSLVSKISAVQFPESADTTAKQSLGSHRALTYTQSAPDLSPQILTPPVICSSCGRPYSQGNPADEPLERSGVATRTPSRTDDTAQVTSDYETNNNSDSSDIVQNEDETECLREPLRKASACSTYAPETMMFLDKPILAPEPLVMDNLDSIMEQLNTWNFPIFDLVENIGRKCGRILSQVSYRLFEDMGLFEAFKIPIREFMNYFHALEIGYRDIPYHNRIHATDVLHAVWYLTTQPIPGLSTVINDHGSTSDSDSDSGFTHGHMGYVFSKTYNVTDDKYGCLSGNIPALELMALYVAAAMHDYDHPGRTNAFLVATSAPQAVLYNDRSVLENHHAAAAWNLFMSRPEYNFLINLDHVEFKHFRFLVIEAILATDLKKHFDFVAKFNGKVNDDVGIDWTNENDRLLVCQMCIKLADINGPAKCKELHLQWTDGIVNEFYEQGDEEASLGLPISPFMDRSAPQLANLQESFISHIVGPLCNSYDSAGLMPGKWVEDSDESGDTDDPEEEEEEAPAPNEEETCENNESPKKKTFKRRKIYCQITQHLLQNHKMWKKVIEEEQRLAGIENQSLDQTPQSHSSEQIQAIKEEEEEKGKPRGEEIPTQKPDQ
# High affinity 3',5'-cyclic-AMP phosphodiesterase 7A, sequence (Q13946 whole entry): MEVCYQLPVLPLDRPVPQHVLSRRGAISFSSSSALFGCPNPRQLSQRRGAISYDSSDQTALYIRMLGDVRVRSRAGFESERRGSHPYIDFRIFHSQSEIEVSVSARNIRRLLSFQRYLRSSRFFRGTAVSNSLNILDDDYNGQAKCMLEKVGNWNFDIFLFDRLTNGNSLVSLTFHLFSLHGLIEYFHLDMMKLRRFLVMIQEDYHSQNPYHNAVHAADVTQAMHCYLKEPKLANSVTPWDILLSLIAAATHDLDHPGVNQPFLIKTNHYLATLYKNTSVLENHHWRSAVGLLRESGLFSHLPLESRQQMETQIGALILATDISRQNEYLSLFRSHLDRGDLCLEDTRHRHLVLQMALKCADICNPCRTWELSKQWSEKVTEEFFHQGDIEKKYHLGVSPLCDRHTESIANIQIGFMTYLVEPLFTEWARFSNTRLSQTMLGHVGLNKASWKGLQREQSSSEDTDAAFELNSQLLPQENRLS
SMILES,MRT last at 24 h [1] [h],IC50 [2] [µM],IC50 [3] [µM],IC50 [4] [µM],IC50 [5] [µM],IC50 [6] [µM],IC50 [7] [µM],AUClast (Lung [8]) [nmol·h/g],Activity (Cytochrome P450 3A4) [%],hepatocyte CLint at 1 µM [9] [µL/min/1e6 cells],Cmax (Lung [10]) [nmol/g],"Papp B→A at 2 h, 10 µM [11] [×10⁻⁶ cm/s]",inhibition (Rattus norvegicus),ED50 (Rattus norvegicus) [µmol/kg],IC50 [12] [µM],IC50 [13] [nM],Tmax [14] [min],IC50 [15] [nM],Drug uptake (Lung [16]) [nmol/g],"remaining at 1 h, 1 µM [17] [%]",also measured
CN(C)C(=O)c1cccc(S(=O)(=O)N2CCS[C@H]2C(=O)O[C@@H](Cc2c(Cl)c[n+]([O-])cc2Cl)c2ccc(OC(F)F)c(OCC3CC3)c2)c1,5.56,3.56,5.78,> 30,7.4,> 30,4.61,65.27,84,82.5,16.06,3.18,Dose-dependent effect,0.04,0.66,0.019,4.98,0.053,0.22,98,"Ratio [18]: 5152; Tmax [19]: 0.25 h; AUClast (Plasma [20]): 10.38 pmol·h/g; Papp A→B at 2 h, 10 µM [21]: 0.42 ×10⁻⁶ cm/s; microsomal CLint at 1 µM [22]: 287 µL/min/mg; IC50 [23]: 0.0278 nM; Tlast (Plasma [24]): 8 h; IC50 [25]: 6.21 µM; fraction unbound at 5 h, 5 µM [26]: 0.0021; half-life [27]: 4.39 h; remaining at 1 h, 1 µM [28]: 70.2%"
CN(C)C(=O)c1cccc(S(=O)(=O)N2CCC[C@H]2C(=O)O[C@@H](Cc2c(Cl)c[n+]([O-])cc2Cl)c2ccc(OC(F)F)c(OCC3CC3)c2)c1 (relative stereo),4.52,17,> 30,> 30,25.6,> 30,13.9,49.65,73,95.5,16.24,10.2,Dose-dependent effect,0.1,3.46,0.032,4.98,0.0378,0.128,108,"Ratio [18]: 2261; Tmax [19]: 0.083 h; AUClast (Plasma [20]): 33.27 pmol·h/g; Papp A→B at 2 h, 10 µM [21]: 0.48 ×10⁻⁶ cm/s; microsomal CLint at 1 µM [22]: 591 µL/min/mg; IC50 [23]: 0.0881 nM; Tlast (Plasma [24]): 8 h; IC50 [25]: > 30 µM; fraction unbound at 5 h, 5 µM [26]: 0.0035; half-life [27]: 5.18 h; remaining at 1 h, 1 µM [28]: 71.1%"

# From ChEMBL document CHEMBL4024768, “Discovery and Optimization of Thiazolidinyl and Pyrrolidinyl Derivatives as Inhaled PDE4 Inhibitors for Respiratory Diseases” (J Med Chem, 2017)
